Experimental data from ChEMBL document CHEMBL1148632, “Discovery of a novel family of SARS-CoV protease inhibitors by virtual screening and 3D-QSAR studies” (J Med Chem, 2006).

What follows are compounds tested against Replicase polyprotein 1a (Severe acute respiratory syndrome-related coronavirus, UniProt P0C6U8) (assay: Inhibition of SARS coronavirus 3C-like protease). Settings: read-out: -Log IC50 (converted).
Outline: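 Recombinant SARS-CoV 3CLpro (pET32Xa/LIC construct) at 50 nM with 6 µM fluorogenic peptide Dabcyl-KTSAVLQ-SGFRKME-Edans in 20 mM Bis-Tris pH 7.0 at 25 °C. Cleavage read as fluorescence increase (ex 355, em 538 nm). Initial velocities plotted against inhibitor concentration; IC50 fitted with A[I] = A[0]×(1 − [I]/([I]+IC50)).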
For `Cc1nc(SCC(=O)Nc2ccc([N+](=O)[O-])cc2)nc(O)c1C`, the IC50 was greater than 1000 µM.

Same assay, conditions: read-out: IC50
Work on `COc1cccc(-c2nc(SCC(=O)Nc3ccc(S(N)(=O)=O)cc3)[nH]c(=O)c2C#N)c1` yielded an IC50 of 40 µM.
For `COc1cccc(-c2nc(SCC(=O)Nc3ccc(C(C)=O)cc3)[nH]c(=O)c2C#N)c1`, the IC50 was 60 µM.
For `Cc1cc(C(F)(F)F)nc(SCC(=O)Nc2ccc(Cl)cc2F)n1`, the IC50 was 500 µM.
Work on `COc1ccc(NC(=O)CSc2nc(O)cc(-c3ccccc3)n2)cc1OC` yielded an IC50 of 45 µM.
In the case of `CSc1sc(-c2nc(C)cs2)c(C)c1-c1ccnc(SCC(=O)Nc2ccccc2Cl)n1`, the IC50 is reported as 12 µM.
`COc1cccc(-c2nc(SCC(=O)Nc3ccc([N+](=O)[O-])cc3)[nH]c(=O)c2C#N)c1` showed an IC50 of 300 µM.
`N#Cc1c(-c2ccccc2)nc(SCC(=O)Nc2cccc(C(F)(F)F)c2)[nH]c1=O` gave an IC50 of 200 µM.
`O=C(CSc1nccc(-c2cc(-c3ccc(Cl)cc3Cl)no2)n1)Nc1ccc(C(F)(F)F)cc1` showed an IC50 of 15 µM.
In the case of `CC(C)c1ccc(NC(=O)CSc2nccc(-c3csc(COc4ccccc4Cl)n3)n2)cc1`, the IC50 is reported as 200 µM.
With `O=C(CSc1nccc(-c2cc(-c3ccccc3Cl)no2)n1)Nc1ccc(Cl)cc1` the IC50 was 15 µM.
For `Cn1nc(-c2ccc(-c3ccnc(SCC(=O)Nc4ccc(Cl)cc4)n3)s2)cc1C(F)(F)F`, the IC50 was 10 µM.
`CCC(Sc1nc(O)c(C#N)c(-c2cccc(OC)c2)n1)C(=O)Nc1ccc(C(C)=O)cc1` (centres undefined) gave an IC50 of 60 µM.
In the case of `O=C(CSc1nccc(-c2cc(-c3ccccc3)no2)n1)Nc1ccc(Cl)cc1`, the IC50 is reported as 15 µM.
With `CCCCc1ccc(NC(=O)CSc2nc(O)c(C#N)c(C3CCCCC3)n2)c(C)c1` the IC50 was 200 µM.
`Cc1nc(-c2nc(-c3ccnc(SCC(=O)Nc4ccc(Cl)cc4)n3)cs2)cs1` gave an IC50 of 14 µM.
`CC(C)(C)c1ccc(NC(=O)CSc2nc(C3CCCCC3)c(C#N)c(=O)[nH]2)cc1` was tested, and the IC50 was 350 µM.
`CCOc1ccc(N2C(=O)CC(Sc3nc(C)cc(C)n3)C2=O)cc1` (centres undefined) showed an IC50 of 300 µM.
`CC(C)c1ccc(NC(=O)CSc2nccc(-c3cccs3)n2)cc1` was tested, and the IC50 was 40 µM.
In the case of `CCCc1cc(O)nc(SCC(=O)Nc2ccc(Cl)cc2)n1`, the IC50 is reported as 30 µM.
`Cc1cc(O)nc(SCC(=O)Nc2cc(Cl)ccc2Oc2ccccc2)n1` gave an IC50 of 100 µM.
Work on `O=C(CSc1nccc(-c2csc(-c3ccccc3)n2)n1)Nc1cc(Cl)cc(Cl)c1` yielded an IC50 of 3 µM.
For `COC(OC)c1cc(O)nc(SCC(=O)Nc2ccc(C(F)(F)F)cc2)n1`, the IC50 was 200 µM.
`CSc1sc(-c2nc(C)cs2)c(C)c1-c1ccnc(SCC(=O)Nc2ccc(Cl)cc2)n1` showed an IC50 of 11 µM.
`CC(Sc1nc(-c2ccccc2)c(C#N)c(=O)[nH]1)C(=O)Nc1ccc(Cl)cc1` (centres undefined) was tested, and the IC50 was 300 µM.
Compound `Cc1cc(O)nc(SCC(=O)Nc2ccc(Oc3ccc(Cl)cc3)cc2)n1` has an IC50 of 200 µM.
Compound `CCOC(=O)c1cnc(SCC(=O)Nc2ccc([N+](=O)[O-])cc2)nc1N` has an IC50 of 250 µM.
With `COc1ccc(-c2ccnc(SCC(=O)Nc3ccc(C(C)C)cc3)n2)cc1` the IC50 was 400 µM.
`Cc1nc(SCC(=O)Nc2ccc([N+](=O)[O-])cc2)nc(O)c1C` showed an IC50 greater than 1000 µM.
